pIC50: −log10 of the molar value. Active and inactive are the calls of the source. No cut-off for these calls is given here.
How the values were obtained:
[1] = system: NCI-H1650; assay: Antiproliferative activity against human NCI-H1650 cells assessed as decrease in cell viability after 48 hrs by MTT assay; assay type: functional, cell-based; conditions: NCI-H1650, 48 h
Outline: (§1)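 Cells in exponential growth seeded at 3000 per well and allowed 24 h. Medium then replaced with fresh medium holding a range of compound concentrations, followed by 48 h incubation. Viability read by MTT at 570 nm. IC50 is the concentration giving 50% inhibition of proliferation, reported as mean ± SD of three independent experiments.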

[2] = system: MKN-45; assay: Antiproliferative activity against human MKN45 cells assessed as decrease in cell viability after 48 hrs by MTT assay; assay type: functional, cell-based; conditions: MKN-45, 48 h; outline: as §1
[3] = system: ECa-109 cell line; assay: Antiproliferative activity against human EC109 cells assessed as decrease in cell viability after 48 hrs by MTT assay; assay type: functional, cell-based; conditions: ECa-109, 48 h; outline: as §1
[4] = system: MGC-803; assay: Antiproliferative activity against human MGC803 cells assessed as decrease in cell viability after 48 hrs by MTT assay; assay type: functional, cell-based; conditions: MGC-803, 48 h; outline: as §1
[5] = system: MKN-45; assay: Induction of apoptosis in human MKN45 cells assessed as cell rounding at 4 to 8 uM after 24 hrs by Hoechst 33258 staining-based fluorescence microscopic method; assay type: functional
[6] = system: MKN-45; assay: Induction of apoptosis in human MKN45 cells assessed as viable cells at 2 uM after 24 hrs by Annexin V-FITC/propidium iodide staining-based flow-cytometric method (reference value: 90.8%); assay type: functional; conditions: MKN-45, 24 h, read-out: Activity
[7] = system: MKN-45; assay: Cell cycle arrest in human MKN45 cells assessed as accumulation at G1 phase at 4 uM after 24 hrs by propidium iodide staining-based flow cytometric method (reference value: 58.2%); assay type: functional
Outline: (§2)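 MKN-45 cells exposed to compound at 0, 2, 4 or 8 µM for 24 h. Cells then fixed and stained with PI, and DNA content analysed by flow cytometry to give phase distribution. Run three times; a representative experiment is shown.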

[8] = system: MKN-45; assay: Cell cycle arrest in human MKN45 cells assessed as accumulation at S phase at 8 uM after 24 hrs by propidium iodide staining-based flow cytometric method (reference value: 24.9%); assay type: functional; outline: as §2
[9] = system: MKN-45; assay: Induction of apoptosis in human MKN45 cells assessed as chromatin shrinkage at 4 to 8 uM after 24 hrs by Hoechst 33258 staining-based fluorescence microscopic method; assay type: functional, cell-based
[10] = system: MKN-45; assay: Cell cycle arrest in human MKN45 cells assessed as accumulation at G2/M phase after 24 hrs by propidium iodide staining-based flow cytometric method; assay type: functional; outline: as §2
[11] = system: MKN-45; assay: Induction of apoptosis in human MKN45 cells assessed as late apoptotic cells at 2 uM after 24 hrs by Annexin V-FITC/propidium iodide staining-based flow-cytometric method (reference value: 3.99%); assay type: functional
[12] = system: MKN-45; assay: Cell cycle arrest in human MKN45 cells assessed as accumulation at G1 phase at 2 uM after 24 hrs by propidium iodide staining-based flow cytometric method (reference value: 58.2%); assay type: functional; outline: as §2
[13] = system: MKN-45; assay: Induction of apoptosis in human MKN45 cells assessed as cleavage of caspases-3 after 24 hrs by Western blot method; assay type: functional, cell-based
Outline: (§3)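 MKN-45 cells treated with a range of concentrations for 24 h. Cells lysed in RIPA buffer with protease inhibitors, and protein measured by BCA assay. Lysates run on SDS-PAGE and transferred to nitrocellulose. Membranes blocked in 5% skim milk for 2 h at RT, incubated with primary antibodies overnight at 4 °C, then secondary antibody (1:5000) for 2 h at RT. Detection by ECL on film.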

[14] = system: MKN-45; assay: Induction of apoptosis in human MKN45 cells assessed as viable cells at 8 uM after 24 hrs by Annexin V-FITC/propidium iodide staining-based flow-cytometric method (reference value: 90.8%); assay type: functional; conditions: MKN-45, 24 h, read-out: Activity
[15] = system: MKN-45; assay: Induction of apoptosis in human MKN45 cells assessed as necrotic cells at 8 uM after 24 hrs by Annexin V-FITC/propidium iodide staining-based flow-cytometric method (reference value: 3.86%); assay type: functional
[16] = system: MKN-45; assay: Cell cycle arrest in human MKN45 cells assessed as accumulation at S phase at 4 uM after 24 hrs by propidium iodide staining-based flow cytometric method (reference value: 24.9%); assay type: functional; outline: as §2
[17] = system: MKN-45; assay: Induction of apoptosis in human MKN45 cells assessed as formation of apoptotic bodies at 4 to 8 uM after 24 hrs by Hoechst 33258 staining-based fluorescence microscopic method; assay type: functional, cell-based
[18] = system: MKN-45; assay: Induction of apoptosis in human MKN45 cells assessed as necrotic cells at 4 uM after 24 hrs by Annexin V-FITC/propidium iodide staining-based flow-cytometric method (reference value: 3.86%); assay type: functional
[19] = system: MKN-45; assay: Induction of apoptosis in human MKN45 cells assessed as early apoptotic cells at 4 uM after 24 hrs by Annexin V-FITC/propidium iodide staining-based flow-cytometric method (reference value: 1.31%); assay type: functional
[20] = system: MKN-45; assay: Induction of apoptosis in human MKN45 cells assessed as necrotic cells at 2 uM after 24 hrs by Annexin V-FITC/propidium iodide staining-based flow-cytometric method (reference value: 3.86%); assay type: functional
[21] = system: MKN-45; assay: Induction of apoptosis in human MKN45 cells assessed as cleavage of caspases-9 after 24 hrs by Western blot method; assay type: functional, cell-based; outline: as §3
[22] = system: MKN-45; assay: Induction of apoptosis in human MKN45 cells assessed as downregulation of Bcl-2 expression at 4 to 16 uM after 24 hrs by Western blot method; assay type: functional, cell-based; outline: as §3
[23] = system: MKN-45; assay: Cell cycle arrest in human MKN45 cells assessed as accumulation at G1 phase at 8 uM after 24 hrs by propidium iodide staining-based flow cytometric method (reference value: 58.2%); assay type: functional; outline: as §2
[24] = system: MKN-45; assay: Induction of apoptosis in human MKN45 cells assessed as early apoptotic cells at 8 uM after 24 hrs by Annexin V-FITC/propidium iodide staining-based flow-cytometric method (reference value: 1.31%); assay type: functional
[25] = system: MKN-45; assay: Cell cycle arrest in human MKN45 cells assessed as accumulation at S phase at 2 uM after 24 hrs by propidium iodide staining-based flow cytometric method (reference value: 24.9%); assay type: functional; outline: as §2
[26] = system: MKN-45; assay: Induction of apoptosis in human MKN45 cells assessed as late apoptotic cells at 4 uM after 24 hrs by Annexin V-FITC/propidium iodide staining-based flow-cytometric method (reference value: 3.99%); assay type: functional
[27] = system: MKN-45; assay: Cell cycle arrest in human MKN45 cells assessed as accumulation at G2/M phase at 8 uM after 24 hrs by propidium iodide staining-based flow cytometric method (reference value: 1.62%); assay type: functional; outline: as §2
[28] = system: MKN-45; assay: Cell cycle arrest in human MKN45 cells assessed as accumulation at G2/M phase at 2 uM after 24 hrs by propidium iodide staining-based flow cytometric method (reference value: 1.62%); assay type: functional; outline: as §2
[29] = system: MKN-45; assay: Induction of apoptosis in human MKN45 cells assessed as viable cells at 4 uM after 24 hrs by Annexin V-FITC/propidium iodide staining-based flow-cytometric method (reference value: 90.8%); assay type: functional; conditions: MKN-45, 24 h, read-out: Activity
[30] = system: MKN-45; assay: Induction of apoptosis in human MKN45 cells assessed as upregulation of Bax expression after 24 hrs by Western blot method; assay type: functional, cell-based; outline: as §3
[31] = system: MKN-45; assay: Induction of apoptosis in human MKN45 cells assessed as early apoptotic cells at 2 uM after 24 hrs by Annexin V-FITC/propidium iodide staining-based flow-cytometric method (reference value: 1.31%); assay type: functional
[32] = system: MKN-45; assay: Cell cycle arrest in human MKN45 cells assessed as accumulation at G2/M phase at 4 uM after 24 hrs by propidium iodide staining-based flow cytometric method (reference value: 1.62%); assay type: functional; outline: as §2
[33] = system: MKN-45; assay: Induction of apoptosis in human MKN45 cells assessed as late apoptotic cells at 8 uM after 24 hrs by Annexin V-FITC/propidium iodide staining-based flow-cytometric method (reference value: 3.99%); assay type: functional
[34] = system: MKN-45; assay: Induction of apoptosis in human MKN45 cells after 24 hrs by Annexin V-FITC/propidium iodide staining-based flow-cytometric method; assay type: functional, cell-based

SMILES: CCCSc1nc(NCc2ccccc2)c2ncc(=O)n(Cc3ccccc3)c2n1
- pIC50 [1]: < 4.19
- pIC50 [2]: < 4.19
- pIC50 [3]: < 4.19
- pIC50 [4]: 4.33

SMILES: CCCSc1nc(N2CCN(C)CC2)c2ncc(=O)n(CC3CCCCC3)c2n1
- pIC50 [1]: 4.29
- pIC50 [2]: 4.75
- pIC50 [3]: < 4.19
- pIC50 [4]: 4.27

SMILES: CCCSc1nc(Nc2ccccc2OC)c2ncc(=O)n(Cc3ccccc3)c2n1
- pIC50 [1]: 4.29
- pIC50 [2]: 4.83
- pIC50 [3]: < 4.19
- pIC50 [4]: 4.71

SMILES: CCCSc1nc(N2CCN(C)CC2)c2ncc(=O)n(Cc3ccco3)c2n1
- pIC50 [1]: 4.26
- pIC50 [2]: 4.94
- pIC50 [3]: 4.62
- pIC50 [4]: < 4.19

SMILES: CCCSc1nc(N2CCN(Cc3ccccc3)CC2)c2ncc(=O)n(Cc3ccccc3)c2n1
- pIC50 [1]: < 4.19
- pIC50 [2]: 4.81
- pIC50 [3]: < 4.19
- pIC50 [4]: 4.73

SMILES: CCCSc1nc(N2CCOCC2)c2ncc(=O)n(Cc3ccccc3)c2n1
- pIC50 [1]: < 4.19
- pIC50 [2]: < 4.19
- pIC50 [3]: < 4.19
- pIC50 [4]: 4.30

SMILES: CCCSc1nc(N2CCN(C)CC2)c2ncc(=O)n(Cc3cccs3)c2n1
- pIC50 [1]: < 4.19
- pIC50 [2]: 4.95
- pIC50 [3]: 4.71
- pIC50 [4]: 4.78

SMILES: CN1CCN(c2ncnc3c2ncc(=O)n3Cc2ccccc2)CC1
- pIC50 [1]: < 4.19
- pIC50 [2]: < 4.19
- pIC50 [3]: 4.38
- pIC50 [4]: < 4.19

SMILES: CCCSc1nc(N2CCN(C)CC2)c2ncc(=O)n(Cc3ccccc3)c2n1
- Activity [5]: Active
- viability at 2 µM [6]: 71.4%
- Activity [7]: 16.2%
- Activity [8]: 25.7%
- pIC50 [1]: 5.00
- Activity [9]: Active
- pIC50 [2]: 5.36
- Activity [10]: Dose-dependent effect
- Activity [11]: 11.3%
- Activity [12]: 42.2%
- Activity [13]: Dose-dependent effect
- viability at 8 µM [14]: 66.8%
- Activity [15]: 2.34%
- pIC50 [3]: 5.01
- Activity [16]: 24%
- pIC50 [4]: 5.15
- Activity [17]: Active
- Activity [18]: 1.02%
- Activity [19]: 9.91%
- Activity [20]: 1.62%
- Activity [21]: Dose-dependent effect
- Activity [22]: Active
- Activity [23]: 6.91%
- Activity [24]: 7.77%
- Activity [25]: 20.2%
- Activity [26]: 16%
- Activity [27]: 40.8%
- Activity [28]: 16.6%
- viability at 4 µM [29]: 73%
- Activity [30]: Dose-dependent effect
- Activity [31]: 15.7%
- Activity [32]: 29.2%
- Activity [33]: 23.1%
- Activity [34]: Dose-dependent effect

Source: ChEMBL document CHEMBL4251558, “Synthesis and preliminary antiproliferative activity of new pteridin-7(8H)-one derivatives” (Eur J Med Chem, 2018)
